Data set [1] concerns Plasmodium berghei. Nature of the data set: Antimalarial activity was measured against mice (Mus musculus) infected with Plasmodium berghei by subcutaneous administration of 320 mg/kg dose. The following applies: in vivo, sc. Format: organism-based. More on the design: dose 320 mg/kg, route subcutaneous. The essentials:
(§1)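 […] in mice infected with a normal drug-sensitive P. berghei strain. Compound dissolved or suspended in sesame or peanut oil, given as a single subcutaneous dose 72 h postinfection.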

In data set [2] the test system is Plasmodium berghei. Description: Antimalarial activity was measured against mice (Mus musculus) infected with Plasmodium berghei by subcutaneous administration of 640 mg/kg dose. Format: organism-based. Also noted: dose 640 mg/kg, route subcutaneous. Conditions: in vivo, sc. The essentials: as §1
The test system of data set [3] is Plasmodium berghei. Description: Antimalarial activity in Plasmodium berghei infected mice (Mus musculus) after subcutaneous 160 mg/kg dose. Format: functional. The essentials:
(§2)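 Normal drug-sensitive P. berghei strain in mice. Compound dissolved or suspended in sesame or peanut oil, given parenterally as a single subcutaneous dose 72 h postinfection.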

The subject of data set [4] is Plasmodium berghei. Description: (§3) Antimalarial activity in Plasmodium berghei infected mice (Mus musculus) after 20 mg/kg subcutaneous dose. Format: functional. The essentials: as §2
In data set [5] the test system is Plasmodium berghei. Description: Antimalarial activity in Plasmodium berghei infected mice (Mus musculus) after subcutaneous 320 mg/kg dose. It counts as functional. The essentials:
as §2

In data set [6] the test system is Plasmodium berghei. Description: (§4) Antimalarial activity in Plasmodium berghei infected mice (Mus musculus) after 40 mg/kg subcutaneous dose. It counts as functional. A digest of the protocol:
as §2

Data set [7] deals with Plasmodium berghei. Description: Antimalarial activity in Plasmodium berghei infected mice (Mus musculus) after subcutaneous 640 mg/kg dose. It counts as functional. The essentials: as §2
In data set [8] the test system is Plasmodium berghei. Description: (§5) Antimalarial activity in Plasmodium berghei infected mice (Mus musculus) after 80 mg/kg subcutaneous dose. It counts as functional. The essentials: as §2
Data set [9] deals with Plasmodium berghei. The description is as §3. Format: functional. The essentials: as §1
The source holds these as a separate data set.

Data set [10] concerns Plasmodium berghei. The data set is described as §4. It counts as functional. The essentials:
as §1
The source holds these as a separate data set.

The test system of data set [11] is Plasmodium berghei. Nature of the data set: Antimalarial activity was measured against mice (Mus musculus) infected with Plasmodium berghei by subcutaneous administration of 160 mg/kg dose. It counts as organism-based. More on the design: dose 160 mg/kg, route subcutaneous. Conditions: in vivo, sc. A digest of the protocol:
as §1

Data set [12] concerns Plasmodium berghei. Nature of the data set: Antimalarial activity was measured against mice (Mus musculus) infected with Plasmodium berghei by subcutaneous administration of 40 mg/kg dose. It counts as organism-based. More on the design: dose 40 mg/kg, route subcutaneous. The following applies: in vivo, sc. The essentials:
as §1

For data set [13], the system named is Plasmodium berghei. The description is as §5. Format: functional. The essentials:
as §1
This is another data set of the same source.

Take `O=c1c2c(n(O)c3ccc(Cl)cc13)CC(c1ccc(C(F)(F)F)cc1)C/C2=N\CCCN1CCCC1` (centres undefined): the figures for the “No. of toxic deaths” value in the data set on Plasmodium berghei [1] and in the data set on Plasmodium berghei [2] were 1 and 4, respectively. The “No. of cured mice” value came out at 5 in the data set with Plasmodium berghei [3]; 1 in the data set with Plasmodium berghei [4]; 3 with Plasmodium berghei [5]; 2 in the data set on Plasmodium berghei [6]; 1 with Plasmodium berghei [7]; 5 with Plasmodium berghei [8]. The “Delta mean survival time” value in the data set on Plasmodium berghei [9] was found to be 11; in the data set on Plasmodium berghei [10], 10.8.
Regarding `CCN(CC)CC/N=C1\CC(c2ccc(C(F)(F)F)cc2)Cc2c1c(=O)c1cc(Cl)ccc1n2O` (centres undefined), the “No. of toxic deaths” value in the data set with Plasmodium berghei [11] was determined as 1; with Plasmodium berghei [1] it was 1; in the data set with Plasmodium berghei [2], 2. For the same compound, the “No. of cured mice” value in the data set on Plasmodium berghei [3] was 4; with Plasmodium berghei [4] it was 1; in the data set with Plasmodium berghei [5], 4; in the data set on Plasmodium berghei [6] it was 2; with Plasmodium berghei [7], 3; in the data set with Plasmodium berghei [8], 5. Moreover, the “Delta mean survival time” value in the data set on Plasmodium berghei [9] amounted to 10.5; in the data set on Plasmodium berghei [10], 10.8.
As for `O=c1c2c(n(O)c3ccc(Cl)cc13)CC(c1ccc(C(F)(F)F)cc1)C/C2=N\CCCNCCO` (centres undefined), the “No. of toxic deaths” value came out at 1 in the data set with Plasmodium berghei [1] and 4 in the data set with Plasmodium berghei [2]. Besides, the “No. of cured mice” value in the data set with Plasmodium berghei [3] came out at 5; with Plasmodium berghei [5], 4; with Plasmodium berghei [6], 3; in the data set with Plasmodium berghei [7] it was 1; in the data set with Plasmodium berghei [8] it was 5. The “Delta mean survival time” value worked out at 6.4 with Plasmodium berghei [9] and 10.7 with Plasmodium berghei [10].
Take `CN(C)CCC/N=C1\CC(c2ccc(C(F)(F)F)cc2)Cc2c1c(=O)c1cc(Cl)ccc1n2O` (centres undefined): the “No. of toxic deaths” value in the data set with Plasmodium berghei [11] amounted to 2; in the data set with Plasmodium berghei [1], 3; in the data set with Plasmodium berghei [2], 5. Besides, the “No. of cured mice” value in the data set on Plasmodium berghei [3] is recorded as 3; in the data set on Plasmodium berghei [4], 5; in the data set with Plasmodium berghei [5], 2; in the data set with Plasmodium berghei [6], 5; with Plasmodium berghei [7], 1; with Plasmodium berghei [8], 4.
Consider `COc1ccccc1C1C/C(=N\CCCN(C)C)c2c(n(O)c3ccc(Cl)cc3c2=O)C1` (centres undefined), for which the “No. of toxic deaths” value in the data set on Plasmodium berghei [11] came to 5; with Plasmodium berghei [12] it was 1; with Plasmodium berghei [2] it was 5. Moreover, the “Delta mean survival time” value in the data set with Plasmodium berghei [10] was 0.3.
Consider `CC1/C(=N\CCCN(C)C)c2c(n(O)c3ccc(Cl)cc3c2=O)CC1c1ccc(C(F)(F)F)cc1` (centres undefined), for which the “No. of toxic deaths” value with Plasmodium berghei [11], in the data set on Plasmodium berghei [1] and in the data set on Plasmodium berghei [2] was 5 each time. Also, the “No. of cured mice” value in the data set on Plasmodium berghei [6] was 2; in the data set with Plasmodium berghei [8], 5. Besides, the results for the “Delta mean survival time” value in the data set with Plasmodium berghei [9] and with Plasmodium berghei [10] were 8.1 and 10.2, respectively.
For the compound `CN(C)CCC/N=C1\CC(c2ccc(C(F)(F)F)cc2)Cc2nc3ccc(Cl)cc3c(O)c21` (centres undefined), the “No. of toxic deaths” value amounted to 1 in the data set on Plasmodium berghei [11], 2 in the data set on Plasmodium berghei [1] and 3 in the data set with Plasmodium berghei [2]. The “No. of cured mice” value with Plasmodium berghei [3] amounted to 3; in the data set with Plasmodium berghei [4], 3; with Plasmodium berghei [5], 2; in the data set on Plasmodium berghei [6] it was 5; in the data set on Plasmodium berghei [7] it was 2; in the data set with Plasmodium berghei [8] it was 5. Moreover, in the data set on Plasmodium berghei [9], the “Delta mean survival time” value came out at 10.4.
`O=c1c2c(n(O)c3ccc(Cl)cc13)CC(c1cccc(C(F)(F)F)c1)C/C2=N\CCCCCCN1CCCCC1` (centres undefined): the figures for the “No. of toxic deaths” value with Plasmodium berghei [11], in the data set on Plasmodium berghei [1] and with Plasmodium berghei [2] were 3, 5 and 5, respectively. Also, in the data set with Plasmodium berghei [3], the “No. of cured mice” value amounted to 2. Moreover, the “Delta mean survival time” value is reported as 6.4 in the data set with Plasmodium berghei [13] and 4 in the data set with Plasmodium berghei [10].
With `CN(C)CCC/N=C1\CC2(CCCCC2)Cc2c1c(=O)c1cc(Cl)ccc1n2O`, the “No. of toxic deaths” value in the data set with Plasmodium berghei [11], in the data set with Plasmodium berghei [12] and in the data set with Plasmodium berghei [2] was 5 throughout.

The values above are taken from ChEMBL document CHEMBL1126276, “Synthesis and antimalarial properties of 1-imino derivatives of 7-chloro-3-substituted-3,4-dihydro-1,9(2H,10H)-acridinediones and related structures” (J Med Chem, 1992).
